The values below come from publication PMC6648849 (ACS Omega, 2019).

The test system of data set [1] is HepG2 cells. Briefly: cellular uptake by CLSM in HepG2 cells. The note with it: 10 μM, 6 h, 37 °C, 5% CO2; CLSM fluorescence imaging. The data set is classed as cell-based, human. In a few lines: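 HepG2 cells seeded on glass-bottom dishes at 2.0 × 10^4 cells/well, grown ~24 h, then transduced with BacMam tubulin–GFP for 24 h at 37 °C, 5% CO2. Incubated with 10 μM test compound in medium, PBS-washed, and nuclei stained with 5 μg/mL Hoechst 33342 for 10 min. Confocal imaging: compound ex 550/em 574 nm, GFP ex 489/em 510 nm.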

Data set [2] has as its system HepG2 cells. The experiment in a line: cell viability assay. Conditions: 0–20 μM, 37 °C, 5% CO2, WST (Cell Counting Kit-8), absorbance at 450 nm. The format is cell-based, human. In a few lines: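 HepG2 cells plated at 1.0 × 10^4 cells/well and grown 24 h at 37 °C, 5% CO2. Medium replaced with 0–20 μM test compound for 24 or 72 h. Then fresh medium plus Cell Counting Kit-8 (WST) reagent, 4 h incubation, and absorbance read at 450 nm. Viability (%) is relative to untreated control cells set as 100%.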
(Tetrazolium dyes change colour on reduction, which living cells bring about.)

Data set [3] concerns MTs. The experiment in a line: depolymerization/polymerization of MTs in living HepG2 cells. The data set is classed as cell-based, human. Conditions: 10 μM colchicine coincubated with 10 μM TP–TMR, 6 h, 37 °C. The gist of the method: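 HepG2 cells expressing BacMam-delivered tubulin–GFP were coincubated with 10 μM test compound and 10 μM colchicine for 6 h at 37 °C under 5% CO2. Nuclei stained with Hoechst 33342 after a PBS wash. Compound and tubulin–GFP signals imaged by confocal microscopy to assess colocalization of compound fluorescence with microtubule fibres.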

For data set [4] the following is noted: cited from earlier work.
Data set [5] relates to MTs. The note with it: cited from earlier work.

Take “5(6)-carboxytetramethylrhodamine [TMR–COOH]”: the “cellular uptake into HepG2 cells” value with HepG2 cells [1] is “not observed”.
On to `COc1cc2c(c(OC)c1OC)-c1ccc(OC)c(=O)cc1[C@@H](NC(C)=O)CC2` [colchicine], for which the “cytotoxicity against HepG2 cells, 24 h” value with HepG2 cells [2] is given as “clear cytotoxicity in a concentration-dependent manner”. Also, in the data set with MTs [3], the “effect on polymerization of MTs in HepG2 cells” value is listed as “polymerization of MTs was inhibited”.
Take `CC(=O)O[C@H]1C(=O)[C@@]2(C)[C@H]([C@H](OC(=O)c3ccccc3)[C@]3(O)C[C@H](OC(=O)[C@H](O)[C@@H](NC(=O)c4ccccc4)c4ccccc4)C(C)=C1C3(C)C)[C@]1(OC(C)=O)CO[C@@H]1C[C@@H]2O` [taxol]: the “cytotoxicity against HepG2 cells, 24 h” value in the data set on HepG2 cells [2] is “clear cytotoxicity in a concentration-dependent manner”.
For CGGGKKHVPGGGSVQIVYKPVDL [TP], the water solubility entry in data set [4] is given as “high water solubility at millimolar concentrations”. Moreover, the “effect of binding on polymerization/depolymerization of MTs in vitro” value with MTs [5] was “does not inhibit”.
